TRPC4 potent: allosterically enhances the mouse TRPC4 cation channel; B-score at 10 µM; HEK293 TRPC4beta/mu-opioid, DAMGO EC20, Fluo-4 Ca2+ flux; active compounds read high; 310,000 compounds, 0.42% hits;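 active = B-score of calcium response area above 5 SD of library B-scores, with initial fluorescence ratio within 5 SD of library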;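 note: B-score of integrated fluorescence ratio over time as area under calcium response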
TRPC4 inh: blocks the mouse TRPC4 cation channel. B-score at 10 µM. Q9QUQ5. 300,000 compounds, 0.39% hits. HEK293 TRPC4beta/mu-opioid, DAMGO-evoked Fluo4 calcium flux; active compounds read low. AID 2247;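 active = B-score over 3 SD under the library average, no early fluorescence shift, positive overall ratio signal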
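Assay system: TRPC4beta/mu-opioid receptor HEK293 cell line; compound dosing: single concentration per test compound; detection: Fluo4 Ca2+ flux fluorescence; evaluation: per-well B score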
TRPC6 inhibitor: mouse TRPC6 channel inhibition; Q61143; HEK293-TRPC6, membrane potential dye, ACh-evoked depolarization; active compounds read low; B-score at 10 µM; 310,000 compounds, 1.1% hits;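 active = B-score under library mean minus 3 SD, initial fluorescence not abnormally high, positive integrated signal ratio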;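 note: B-score derived from integrated fluorescence ratio over the kinetic read; more negative B-score means stronger inhibition of depolarization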
TRPC6 activator: activates the mouse TRPC6 cation channel; Q61143; HEK293-TRPC6 membrane potential dye fluorescence; active compounds read high; B-score at 10 µM; 310,000 compounds, 0.13% hits; AID 2550;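 active = B-score of the integrated fluorescence ratio above library mean plus 3 SD, and starting fluorescence ratio within library mean plus 5 SD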;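 note: higher score means more depolarization so channel activation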
TRPC4 agonist: TRPC4 (mouse) channel activation; Q9QUQ5; HEK293 TRPC4beta/mu-opioid, Fluo4 calcium fluorescence; active compounds read high; B-score at 10 µM; 310,000 compounds, 0.49% hits; AID 2237;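 active = B-score above 5 SD of library B-scores, and initial fluorescence ratio not above library mean plus 5 SD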;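 note: positive B-score marks a calcium rise read as TRPC4 activation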
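Assay system – TRPC4beta and mu-opioid receptor HEK293 stable cells · Measured by – Fluo4 fluorescence, kinetic · Schedule – dye loading 45 min room temperature, 110 s kinetic read · Read-out – B-scored integrated calcium fluorescence ratio · Controls – buffer and maximal DAMGO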
Active calls of the source: *; i = inactive. Most compounds without a hit are left out; they make up all but 2.3% or so of the library.

SMILES	TRPC4 potent	TRPC4 inh	TRPC6 inhibitor	TRPC6 activator	TRPC4 agonist
CCOC(=O)C1(CCOc2ccccc2)CCN(Cc2cccn2-c2cccnc2)CC1	i	i	i	i	116*
COc1ccc([N+](=O)[O-])cc1NC(=O)C1C2C=CC(C2)C1C(=O)O (stereo unspecified)	i	i	i	i	i
Cc1ccsc1/C=N/n1c(-c2ccccn2)n[nH]c1=S	i	i	i	i	i
Cc1cccc2nc(CSc3ccc(Cl)cc3)cn12	i	-8*	i	i	i
O=C(C1CCCN(Cc2ccccc2F)C1)N1CCc2ccccc2C1 (stereo unspecified)	i	i	i	i	110*
COc1cc2c(cc1OC)C(C)N(C(=O)C1=NN(c3cccc(C)c3)C(=O)CC1)CC2 (stereo unspecified)	i	i	i	i	i
CC(C)c1ccc(OCc2ccc(C(=O)N3CCCC3)o2)cc1	42*	i	i	i	i
CN1CCCC(OC(=O)c2cccc(Br)c2)C1 (stereo unspecified)	i	i	i	i	58*
CC1(C(=O)NC(=S)NNC(=O)c2ccncc2)CCCCC1	i	i	i	i	97*
Cc1ccc(-n2nc(C(=O)NCc3ccco3)c3c4ccccc4n(C)c3c2=O)cc1	i	i	i	i	i
CCOc1cc2[nH]c(=S)n(Cc3ccc(C(=O)O)cc3)c(=O)c2cc1OCC	i	i	i	i	i
CCOc1ccc(NC(=O)c2cc(F)c(F)cc2Cl)cc1OCC	i	i	i	i	i
Cc1cc([N+](=O)[O-])ccc1NCc1ccco1	i	-6*	i	i	i
CCCOc1ccccc1NS(=O)(=O)c1ccc2[nH]c(=O)[nH]c2c1	i	i	i	i	i
CN(CC(=O)Nc1ccc(F)cc1)C(=O)CCc1ccccc1	i	i	i	i	i
CSc1nc(N2CCOCC2)c2c3c(sc2n1)CCCC3	i	-6*	i	i	i
CCC(=O)N1CCc2cc(Br)cc(S(=O)(=O)N(C)c3ccc(OC)cc3OC)c21	i	i	i	i	i
CSc1ccc(C(=O)NCC(c2ccco2)N(C)C)cc1[N+](=O)[O-] (stereo unspecified)	i	i	i	i	293*
COc1ccc(OCC(=O)Nc2ccccc2N2CCN(C)CC2)cc1	i	-6*	i	i	i
COCCCNc1nc2c(c(=O)n(Cc3ccc(OC)cc3)c(=O)n2C)n1C	i	i	i	i	i
Cc1nc(/N=C\c2ccc(N(C)C)cc2)sc1C	i	i	i	i	i
CCCCCCCCCCCC(=O)NC(C(=O)O)C(O)c1ccccc1 (stereo unspecified)	i	-6*	i	i	i
CC1(C)CC(NC(=O)c2cc(COc3cccc(C(F)(F)F)c3)on2)CCO1 (stereo unspecified)	i	-6*	i	i	i
CC(C)(C)c1cc(CCC(=O)NNC(=O)c2ccco2)cc(C(C)(C)C)c1O	i	i	i	i	i
CNC(=O)c1ccc(C)c(NC(=O)C2=C(C)OCCS2)c1	i	i	i	i	i
SMILES	TRPC4 potent	TRPC4 inh	TRPC6 inhibitor	TRPC6 activator	TRPC4 agonist
CCNC(=O)C1(c2ccccc2)CCCC1	i	i	i	i	i
C#CC[N+]1(CC#Cc2ccccc2)CCCCC1	i	i	i	i	i
O=C(Nc1ccc2c(c1)OCO2)N1CCN(c2ncc(C(F)(F)F)cc2Cl)CC1	i	i	i	i	55*
O=C(NCC1CCCO1)c1cn(-c2ccccc2)nc1-c1ccccc1 (stereo unspecified)	i	i	i	i	i
Cc1cccc(Nc2ccncc2S(N)(=O)=O)c1	i	i	i	i	i
Cc1nnc(SCC(=O)N(CC(C)C)c2c(N)n(Cc3ccccc3)c(=O)[nH]c2=O)n1N	i	i	i	i	i
Cc1cccc(C(=O)OC2CCCN(C)C2)c1C (stereo unspecified)	i	i	i	i	95*
COc1ccc(OCC(O)CNC(=O)c2ccc(OC)cc2)cc1 (stereo unspecified)	i	i	i	i	i
CCCN(CCC)CCCNC(=O)C1CCC(CNS(=O)(=O)c2cccc3nsnc23)CC1 (stereo unspecified)	i	i	i	i	103*
CCN(Cc1ccccc1)S(=O)(=O)c1ccc(C(=O)N(CCCN(C)C)c2nc3cc4c(cc3s2)OCO4)cc1	i	-6*	i	i	45*
O=C(Nc1nc(-c2cccs2)cs1)c1ccc(Cl)cc1	i	i	i	i	i
CSCC[C@H](NC(=O)OC(C)(C)C)C(=O)N/N=C/c1cccc2cccnc12	10*	i	i	i	i
CC(=O)NC(CC(=O)NCC(c1ccco1)N(C)C)c1ccccc1 (stereo unspecified)	i	i	i	i	92*
Cc1c(C(=O)NCC(c2ccco2)N(C)C)oc2c(Cl)cccc12 (stereo unspecified)	i	-8*	i	i	i
COc1cccc(N2C(=NC(=O)c3ccccc3)SC3CS(=O)(=O)CC32)c1 (stereo unspecified)	i	i	i	i	i
O=c1cc(-c2ccc(C3CCCCC3)cc2)[nH][nH]1	i	i	i	i	i
CCCN1CCC(NC(=O)Nc2ccc(F)cc2F)CC1	i	i	i	i	43*
O=C(CC(=O)c1ccccc1)Nc1ccccc1C(F)(F)F	i	i	i	i	i
CCn1c(CN2CCN(Cc3ccc(C)cc3)C(CCO)C2)nc2ccccc21 (stereo unspecified)	i	i	i	i	172*
COc1ccc(S(=O)(=O)N2c3ccccc3NC(=O)CC2C)cc1 (stereo unspecified)	i	i	i	i	i
CC(=O)NS(=O)(=O)c1ccc(NC(=O)CCC(=O)Oc2ccc(C)cc2)cc1	11*	i	i	i	i
COc1ccc(NC(=S)N2CCCN(Cc3cccc(Cl)c3)C2)cc1	i	i	i	i	i

Screening data as filed in PubChem BioAssay.
